Assay results reported in ChEMBL document CHEMBL5724801, “EUbOPEN Chemogenomics Library - Multiplex” (2024).
Values joined by “and” are separate entries in the source; they are usually repeats but may differ in a detail not shown here. Equal values may be shown once.

Tested on: HEK-293T
Assay: Multiplex assay against HEK293T
Assay type: toxicity, cell-based
Conditions: human
Method in brief: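 Live cells were stained at seeding with Hoechst33342, BioTracker Green Microtubule Cytoskeleton Dye, MitoTracker Red and Annexin V Alexa Fluor 680, then imaged on a CQ1 microscope at 37°C and 5% CO2 after compound addition. CellPathfinder machine-learning gating split cells into Hoechst high-intensity objects or normal cells. Normal cells were split into healthy, pyknosed or fragmented nuclei, and pyknosed cells into mitotic or apoptotic. Tubulin, mitochondrial-mass and membrane-permeability phenotypes are per cents of healthy-nucleus cells.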

[1] = 12 h, 1 µM, compound concentration 1 uM
[2] = 12 h, 10 µM, compound concentration 10 uM
[3] = 24 h, 1 µM, compound concentration 1 uM
[4] = 24 h, 10 µM, compound concentration 10 uM
[5] = 48 h, 1 µM, compound concentration 1 uM
[6] = 48 h, 10 µM, compound concentration 10 uM

In the case of `CCC(=O)OCC(=O)[C@@]1(OC(=O)CC)[C@@H](C)C[C@H]2[C@@H]3CCC4=CC(=O)C=C[C@]4(C)[C@@]3(Cl)[C@@H](O)C[C@@]21C` [BECLOMETHASONE DIPROPIONATE], the “Population Apoptotic (%)” value [1] is reported as 43% and 47%, the “Population Fragmented Nuclei (%)” value [1] is reported as 8% and 5% and the “Population Healthy Nuclei (%)” value [1] is reported as 75% and 74%. For the same compound, the “Population Hoechst High Intensity Objects (%)” value [1] was 7% and 4%, the “Population Membrane Permeable-Phenotype (%)” value [1] was 0% and the “Population Mitochondria Different-Phenotype (%)” value [1] was 60% and 75%. For the same compound, the “Population Mitotic Cells (%)” value [1] was 56% and 52%, the “Population Normal (%)” value [1] was 92% and 95% and the “Population Pyknosed Nuclei (%)” value [1] was 15% and 19%. The “Population Tubulin-Different-Phenotype (%)” value [1] was 48% and 42%, the “Total Cell Count” value [1] was 388 and 356 and the “Population Apoptotic (%)” value [2] was 60% and 68%. The “Population Fragmented Nuclei (%)” value [2] was 8% and 6%, the “Population Healthy Nuclei (%)” value [2] was 66% and the “Population Hoechst High Intensity Objects (%)” value [2] was 14% and 16%. The “Population Membrane Permeable-Phenotype (%)” value [2] was 0%, the “Population Mitochondria Different-Phenotype (%)” value [2] was 87% and 93% and the “Population Mitotic Cells (%)” value [2] was 39% and 31%. For the same compound, the “Population Normal (%)” value [2] was 85% and 83%, the “Population Pyknosed Nuclei (%)” value [2] was 25% and 27% and the “Population Tubulin-Different-Phenotype (%)” value [2] was 65% and 35%. The “Total Cell Count” value [2] was 236 and 252, the “Population Apoptotic (%)” value [3] was 32% and 43% and the “Population Fragmented Nuclei (%)” value [3] was 7%. The “Population Healthy Nuclei (%)” value [3] was 81%, the “Population Hoechst High Intensity Objects (%)” value [3] was 4% and 5% and the “Population Membrane Permeable-Phenotype (%)” value [3] was 0%. For the same compound, the “Population Mitochondria Different-Phenotype (%)” value [3] was 40% and 52%, the “Population Mitotic Cells (%)” value [3] was 67% and 56% and the “Population Normal (%)” value [3] was 95% and 94%. The “Population Pyknosed Nuclei (%)” value [3] was 11%, the “Population Tubulin-Different-Phenotype (%)” value [3] was 31% and 18% and the “Total Cell Count” value [3] was 507 and 446. For the same compound, the “Population Apoptotic (%)” value [4] was 56% and 62%, the “Population Fragmented Nuclei (%)” value [4] was 13% and 5% and the “Population Healthy Nuclei (%)” value [4] was 65% and 71%. The “Population Hoechst High Intensity Objects (%)” value [4] was 11% and 9%, the “Population Membrane Permeable-Phenotype (%)” value [4] was 0% and the “Population Mitochondria Different-Phenotype (%)” value [4] was 89% and 97%. For the same compound, the “Population Mitotic Cells (%)” value [4] was 44% and 37%, the “Population Normal (%)” value [4] was 88% and 90% and the “Population Pyknosed Nuclei (%)” value [4] was 21% and 23%. The “Population Tubulin-Different-Phenotype (%)” value [4] was 73% and 43%, the “Total Cell Count” value [4] was 270 and 243 and the “Population Apoptotic (%)” value [5] was 30% and 31%. The “Population Fragmented Nuclei (%)” value [5] was 11% and 12%, the “Population Healthy Nuclei (%)” value [5] was 78% and 79% and the “Population Hoechst High Intensity Objects (%)” value [5] was 4% and 3%. The “Population Membrane Permeable-Phenotype (%)” value [5] was 0%, the “Population Mitochondria Different-Phenotype (%)” value [5] was 28% and 32% and the “Population Mitotic Cells (%)” value [5] was 69% and 68%. For the same compound, the “Population Normal (%)” value [5] was 95% and 96%, the “Population Pyknosed Nuclei (%)” value [5] was 9% and 8% and the “Population Tubulin-Different-Phenotype (%)” value [5] was 18% and 17%. The “Total Cell Count” value [5] was 742 and 655, the “Population Apoptotic (%)” value [6] was 67% and 65% and the “Population Fragmented Nuclei (%)” value [6] was 14% and 12%. For the same compound, the “Population Healthy Nuclei (%)” value [6] was 72%, the “Population Hoechst High Intensity Objects (%)” value [6] was 5% and the “Population Membrane Permeable-Phenotype (%)” value [6] was 0%. The “Population Mitochondria Different-Phenotype (%)” value [6] was 72% and 90%, the “Population Mitotic Cells (%)” value [6] was 32% and 34% and the “Population Normal (%)” value [6] was 94%. For the same compound, the “Population Pyknosed Nuclei (%)” value [6] was 13% and 15%, the “Population Tubulin-Different-Phenotype (%)” value [6] was 43% and 62% and the “Total Cell Count” value [6] was 347 and 283.

With `O=c1ccc2ccc(OCCCCN3CCN(c4cccc5sccc45)CC3)cc2[nH]1` [BREXPIPRAZOLE] the “Population Apoptotic (%)” value [1] was 44% and 42%, the “Population Fragmented Nuclei (%)” value [1] was 6% and 5% and the “Population Healthy Nuclei (%)” value [1] was 77% and 80%. For the same compound, the “Population Hoechst High Intensity Objects (%)” value [1] was 6%, the “Population Membrane Permeable-Phenotype (%)” value [1] was 0% and the “Population Mitochondria Different-Phenotype (%)” value [1] was 67% and 69%. The “Population Mitotic Cells (%)” value [1] was 55% and 57%, the “Population Normal (%)” value [1] was 93% and the “Population Pyknosed Nuclei (%)” value [1] was 15% and 14%. For the same compound, the “Population Tubulin-Different-Phenotype (%)” value [1] was 51% and 47%, the “Total Cell Count” value [1] was 392 and 354 and the “Population Apoptotic (%)” value [2] was 82% and 85%. For the same compound, the “Population Fragmented Nuclei (%)” value [2] was 17% and 10%, the “Population Healthy Nuclei (%)” value [2] was 43% and 66% and the “Population Hoechst High Intensity Objects (%)” value [2] was 66% and 41%. The “Population Membrane Permeable-Phenotype (%)” value [2] was 0%, the “Population Mitochondria Different-Phenotype (%)” value [2] was 97% and 100% and the “Population Mitotic Cells (%)” value [2] was 17% and 14%. The “Population Normal (%)” value [2] was 33% and 59%, the “Population Pyknosed Nuclei (%)” value [2] was 38% and 23% and the “Population Tubulin-Different-Phenotype (%)” value [2] was 81% and 62%. The “Total Cell Count” value [2] was 299 and 200, the “Population Apoptotic (%)” value [3] was 41% and 42% and the “Population Fragmented Nuclei (%)” value [3] was 10% and 4%. For the same compound, the “Population Healthy Nuclei (%)” value [3] was 73% and 87%, the “Population Hoechst High Intensity Objects (%)” value [3] was 8% and 2% and the “Population Membrane Permeable-Phenotype (%)” value [3] was 0%. The “Population Mitochondria Different-Phenotype (%)” value [3] was 51% and 52%, the “Population Mitotic Cells (%)” value [3] was 58% and 57% and the “Population Normal (%)” value [3] was 91% and 97%. For the same compound, the “Population Pyknosed Nuclei (%)” value [3] was 16% and 7%, the “Population Tubulin-Different-Phenotype (%)” value [3] was 36% and 35% and the “Total Cell Count” value [3] was 501 and 449. The “Population Apoptotic (%)” value [4] was 91% and 89%, the “Population Fragmented Nuclei (%)” value [4] was 12% and 10% and the “Population Healthy Nuclei (%)” value [4] was 37% and 59%. The “Population Hoechst High Intensity Objects (%)” value [4] was 68% and 46%, the “Population Membrane Permeable-Phenotype (%)” value [4] was 0% and the “Population Mitochondria Different-Phenotype (%)” value [4] was 100% and 98%. For the same compound, the “Population Mitotic Cells (%)” value [4] was 8% and 10%, the “Population Normal (%)” value [4] was 31% and 53% and the “Population Pyknosed Nuclei (%)” value [4] was 50% and 30%. The “Population Tubulin-Different-Phenotype (%)” value [4] was 66% and 57%, the “Total Cell Count” value [4] was 284 and 180 and the “Population Apoptotic (%)” value [5] was 49% and 48%. For the same compound, the “Population Fragmented Nuclei (%)” value [5] was 9% and 12%, the “Population Healthy Nuclei (%)” value [5] was 80% and 79% and the “Population Hoechst High Intensity Objects (%)” value [5] was 5% and 3%. For the same compound, the “Population Membrane Permeable-Phenotype (%)” value [5] was 0% and 1%, the “Population Mitochondria Different-Phenotype (%)” value [5] was 47% and 36% and the “Population Mitotic Cells (%)” value [5] was 50% and 51%. For the same compound, the “Population Normal (%)” value [5] was 94% and 96%, the “Population Pyknosed Nuclei (%)” value [5] was 10% and 7% and the “Population Tubulin-Different-Phenotype (%)” value [5] was 28% and 26%. For the same compound, the “Total Cell Count” value [5] was 679 and 644, the “Population Apoptotic (%)” value [6] was 93% and 89% and the “Population Fragmented Nuclei (%)” value [6] was 19% and 14%. For the same compound, the “Population Healthy Nuclei (%)” value [6] was 30% and 50%, the “Population Hoechst High Intensity Objects (%)” value [6] was 67% and 52% and the “Population Membrane Permeable-Phenotype (%)” value [6] was 0%. For the same compound, the “Population Mitochondria Different-Phenotype (%)” value [6] was 96% and 97%, the “Population Mitotic Cells (%)” value [6] was 6% and 10% and the “Population Normal (%)” value [6] was 32% and 47%. The “Population Pyknosed Nuclei (%)” value [6] was 50% and 34%, the “Population Tubulin-Different-Phenotype (%)” value [6] was 51% and 82% and the “Total Cell Count” value [6] was 269 and 170.
